# Test results from ChEMBL document CHEMBL3596186, “Synthesis and biological evaluation of diarylthiazole derivatives as antimitotic and antivascular agents with potent antitumor activity” (Bioorg Med Chem, 2015).
# Activity calls are given as the source filed them. The calls are words filed in the database; no cut-off is given here.
# What was measured:
# HepG2 [1] = test: Cell cycle arrest in human HepG2 cells assessed as accumulation at S phase at 0.2 uM after 24 hrs by flow cytometry (reference value: 23.97%); assay type: functional
# HepG2 [2] = test: Cell cycle arrest in human HepG2 cells assessed as accumulation at S phase at 1 uM after 24 hrs by flow cytometry (reference value: 23.97%); assay type: functional
# HepG2 [3] = test: Induction of apoptosis in human HepG2 cells assessed as early apoptotic cells at 0.5 uM after 24 hrs by annexin V/propidium iodide staining-based flow cytometry (reference value: 0.87%); assay type: functional
# HepG2 [4] = test: Induction of apoptosis in human HepG2 cells assessed as necrotic cells at 1 uM after 24 hrs by annexin V/propidium iodide staining-based flow cytometry (reference value: 1.59%); assay type: functional
# HepG2 [5] = test: Induction of apoptosis in human HepG2 cells assessed as viable cells at 1 uM after 24 hrs by annexin V/propidium iodide staining-based flow cytometry (reference value: 89.8%); assay type: functional; settings: HepG2, 24 h, read-out: Activity
# HepG2 [6] = test: Induction of apoptosis in human HepG2 cells assessed as late apoptotic cells at 0.5 uM after 48 hrs by annexin V/propidium iodide staining-based flow cytometry (reference value: 3.74%); assay type: functional
# HepG2 [7] = test: Induction of apoptosis in human HepG2 cells assessed as late apoptotic cells at 1 uM after 48 hrs by annexin V/propidium iodide staining-based flow cytometry (reference value: 3.74%); assay type: functional
# HepG2 [8] = test: Antimitotic activity in human HepG2 cells assessed as inhibition of microtubule formation at 0.2 uM after 24 hrs by DAPI staining-based immmunofluorescence assay; assay type: functional, cell-based
# Outline: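 HepG2 cells seeded in 6-well plates and treated with compound. Fixed in 4% paraformaldehyde, permeabilized with 0.5% Triton X-100 in PBS, blocked 30 min in 5% goat serum at room temperature. Stained with monoclonal anti-α-tubulin 1 h at room temperature, then fluorescent secondary antibody, nuclei labelled with DAPI. Viewed by fluorescence microscopy.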
# HUVEC [9] = test: Antimigratory activity against HUVEC after 24 hrs by phase contrast microscopy; assay type: functional, cell-based; settings: Homo sapiens
# Outline: (§1)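 HUVEC monolayers grown overnight in 6-well plates, scratched with pipet tips, washed twice with PBS, then given fresh EBM2 with vehicle or compound. Imaged by phase contrast at 0 and 24 h (100×). Migrated cells counted manually in 3 separate fields; mean ± SD from three fields.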
# HUVEC [10] = test: Antimigratory activity against HUVEC at 500 nM after 24 hrs by phase contrast microscopy; assay type: functional, cell-based; settings: Homo sapiens; outline: as §1
# HCT-116 [11] = test: Antitumor activity against human HCT116 cells xenografted in Balb/c athymic nude mouse assessed as tumor growth inhibition at 20 mg/kg, ip administered daily after 42 days; assay type: functional; settings: HCT-116, ip, 1008 h, read-out: TGI
# Outline: (§2)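 Female Balb/C athymic nude mice, 5-6 weeks old, implanted s.c. in the right flank with HCT116 cells in 100 µL HBSS. Tumor volume (π/6 × L × W²) and body weight measured every 2 days. Inhibition = (1 − treated/control tumor weight) × 100%.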
# HCT-116 [12] = test: Antitumor activity against human HCT116 cells xenografted in Balb/c athymic nude mouse assessed as tumor growth inhibition at 50 mg/kg, ip administered daily after 42 days; assay type: functional; settings: HCT-116, ip, 1008 h, read-out: TGI; outline: as §2
# HepG2 [13] = test: Antiproliferative activity against human HepG2 cells after 48 hrs by MTT assay; assay type: functional, cell-based; settings: HepG2, 48 h
# Outline: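 HCT116, HepG2, SMMC-7721, SK-OV-3 and A2780s grown in DMEM; A549 and MCF-7 in RPMI-1640; all with 10% FBS and penicillin/streptomycin at 37 °C, 5% CO2. Log-phase cells at 40,000-50,000 cells/mL treated with graded concentrations for 48 h. MTT 3 h, DMSO solubilization, A570. IC50 from percent growth versus untreated control; mean ± SEM of ≥3 independent dose-response experiments.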
# Tubulin (Homo sapiens) = Tubulin (Homo sapiens) (UniProt P68371+Q9H4B7+P0DPH7+P68366+Q13509+Q71U36+P04350+Q3ZCM7+P07437+P68363+Q9BQE3+Q6PEY2+Q13885+Q9BVA1+Q9BUF5); test: Binding affinity to tubulin in human HepG2 cells at 5 uM after 4 hrs by EBI competition assay; assay type: cell-based
# Outline: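 HepG2 cells seeded at 500,000 cells/well, allowed to adhere, then treated with compound for 4 h. EBI added at 100 µM for 1.5 h. Cell extracts (about 20 µg protein) run on 10% SDS-PAGE, blotted to PVDF, probed with anti-β-tubulin, detected by ECL with GAPDH as loading control. Read-out is loss of the faster-migrating β-tubulin–EBI adduct band.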
# [14] = Antiproliferative activity against human doxorubicin-resistant MCF7 cells after 48 hrs by MTT assay; assay type: functional, cell-based; settings: MCF7, 48 h
# Outline: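 MCF-7/ADR (doxorubicin-resistant) and A549/T (taxol-resistant) cells in RPMI-1640 with 10% FBS and penicillin/streptomycin. Log-phase cells at 40,000-50,000 cells/mL exposed to graded concentrations for 48 h. MTT 3 h, DMSO solubilization, absorbance 570 nm. IC50 from percent growth versus untreated control; mean ± SEM of ≥3 independent experiments.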
# HCT-116 [15] = test: Cell cycle arrest in human HCT116 cells assessed as accumulation at S phase at 0.5 uM after 24 hrs by flow cytometry (reference value: 25.66%); assay type: functional
# HCT-116 [16] = test: Cell cycle arrest in human HCT116 cells assessed as accumulation at S phase at 1 uM after 24 hrs by flow cytometry (reference value: 25.66%); assay type: functional
# HCT-116 [17] = test: Induction of apoptosis in human HCT116 cells assessed as late apoptotic cells at 0.5 uM after 24 hrs by annexin V/propidium iodide staining-based flow cytometry (reference value: 1.71%); assay type: functional
# Outline: (§3)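 HCT116 cells treated with compound or DMSO for 24 or 48 h, trypsinized, washed twice in PBS and dual-stained with annexin-V and PI. Analysed by flow cytometry: early apoptotic cells scored as annexin-V+/PI−, late apoptotic cells as annexin-V+/PI+.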
# HCT-116 [18] = test: Induction of apoptosis in human HCT116 cells assessed as necrotic cells at 0.5 uM after 24 hrs by annexin V/propidium iodide staining-based flow cytometry (reference value: 3.49%); assay type: functional
# HCT-116 [19] = test: Induction of apoptosis in human HCT116 cells assessed as viable cells at 0.5 uM after 24 hrs by annexin V/propidium iodide staining-based flow cytometry (reference value: 92%); assay type: functional; settings: HCT-116, 24 h, read-out: Activity
# HCT-116 [20] = test: Induction of apoptosis in human HCT116 cells assessed as early apoptotic cells at 0.2 uM after 48 hrs by annexin V/propidium iodide staining-based flow cytometry (reference value: 2.83%); assay type: functional; outline: as §3
# HCT-116 [21] = test: Induction of apoptosis in human HCT116 cells assessed as early apoptotic cells at 0.5 uM after 48 hrs by annexin V/propidium iodide staining-based flow cytometry (reference value: 2.83%); assay type: functional; outline: as §3
# HCT-116 [22] = test: Induction of apoptosis in human HCT116 cells assessed as viable cells at 0.5 uM after 48 hrs by annexin V/propidium iodide staining-based flow cytometry (reference value: 92%); assay type: functional; settings: HCT-116, 48 h, read-out: Activity
smiles,measurement,setting,value
CCOc1ccc(-c2nc(N)sc2-c2cc(OC)c(OC)c(OC)c2)cc1,Activity,HepG2 [1],29.88%
same,Activity,HepG2 [2],7.43%
same,Activity,HepG2 [3],11.2%
same,Activity,HepG2 [4],0.79%
same,viability at 1 µM,HepG2 [5],65.4%
same,Activity,HepG2 [6],4.38%
same,Activity,HepG2 [7],2.67%
same,Activity,HepG2 [8],Active
same,Activity,HUVEC [9],Dose-dependent effect
same,Activity,HUVEC [10],Active
same,inhibition in vivo at 20 mg/kg,HCT-116 [11],49.5%
same,inhibition in vivo at 50 mg/kg,HCT-116 [12],55.1%
same,IC50,HepG2 [13],26.4 nM
same,Activity,Tubulin (Homo sapiens),inactive
same,IC50,[14],190 nM
same,Activity,HCT-116 [15],20.51%
same,Activity,HCT-116 [16],7.71%
same,Activity,HCT-116 [17],10.8%
same,Activity,HCT-116 [18],3.5%
same,viability at 0.5 µM,HCT-116 [19],74.5%
same,Activity,HCT-116 [20],40.2%
same,Activity,HCT-116 [21],40.3%
same,viability at 0.5 µM,HCT-116 [22],29.1%
